Test results as given in ChEMBL document CHEMBL1131210, “5-(5,6-Dichloro-2-indolyl)-2-methoxy-2,4-pentadienamides: novel and selective inhibitors of the vacuolar H+-ATPase of osteoclasts with bone antiresorptive activity” (J Med Chem, 1998).

Columns and labels:
[1] = In vitro inhibition of bone resorption by isolated Human osteoclastoma cells (ELISA); type: functional
Outline: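 Collagenase-dispersed osteoclastoma cells, negatively selected with HLA-I Dynabeads, were settled on bone slices at 4000 cells/well. Compound was added at several concentrations, with 8 slices per concentration. After 48 h in D-MEM, type I collagen fragments released into the supernatant were quantified by ELISA.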

[2] = In vitro inhibition of bone resorption by isolated Human osteoclastoma cells by the number of excavations (pits/bone slice); type: functional
Outline: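 Human giant-cell-tumour osteoclasts were HLA-I bead-depleted and seeded on bone slices (4000 cells/well), 8 slices per concentration, then cultured 48 h in D-MEM. Slices were glutaraldehyde-fixed and TRAP-stained, and cells were bleached off. Slices were gold-coated and resorption pits counted by light microscopy, expressed as pits/bone slice.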

[3] = target: T1, V-type proton ATPase 116 kDa subunit a 1 (Gallus gallus, UniProt Q9I8D0); assay: Compound was tested for inhibition of V-ATPase from Chicken adrenal glands(cAG); type: tissue-based, Adrenal gland
Outline: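 Bafilomycin-sensitive ATPase in purified microsomal membranes from whole chicken adrenal glands (two-step 35%/50% sucrose gradient), 20–40 μg protein/mL. Medium: 0.2 M sucrose, 50 mM KCl, 10 mM Hepes-Tris pH 7.4, 1 mM CDTA, 1 mM ATP, 0.1 mM molybdate, 5 μM valinomycin, 5 μM nigericin. Started with 5 mM MgSO4, 30 min at 37 °C, phosphate read by malachite green.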

[4] = target: T1, V-type proton ATPase 116 kDa subunit a 1; assay: (§1) Compound was tested for inhibition of V-ATPase from Chicken osteoclasts (cOc)
Outline: (§2)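 Bafilomycin-sensitive ATPase activity in sucrose-gradient-purified membrane vesicles from medullary bone of calcium-starved egg-laying hens, 20–40 μg protein/mL. Medium: 0.2 M sucrose, 50 mM KCl, 10 mM Hepes-Tris pH 8, 1 mM CDTA, 1 mM ATP, 0.1 mM molybdate, 5 μM valinomycin, 5 μM nigericin. Started with 5 mM MgSO4; 30 min, 37 °C; phosphate release by malachite green.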

[5] = target: V-type proton ATPase subunit B, kidney isoform (Homo sapiens, UniProt P15313); assay: Compound was tested for inhibition of V-ATPase from human kidney cortex(hK)
Outline: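 Brush border membranes from frozen human kidney cortex, about 70 μg protein/mL. Bafilomycin-sensitive ATPase in 0.2 M sucrose, 50 mM KCl, 10 mM Hepes-Tris pH 7.4, 1 mM CDTA, 1 mM ATP, 0.1 mM molybdate, 5 μM valinomycin, 5 μM nigericin. Started with 5 mM MgSO4, 30 min at 37 °C, Pi measured colorimetrically (malachite green).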

[6] = target: T1, V-type proton ATPase 116 kDa subunit a 1; assay: as §1; type: functional; outline: as §2

T1 sequence (Q9I8D0 whole entry): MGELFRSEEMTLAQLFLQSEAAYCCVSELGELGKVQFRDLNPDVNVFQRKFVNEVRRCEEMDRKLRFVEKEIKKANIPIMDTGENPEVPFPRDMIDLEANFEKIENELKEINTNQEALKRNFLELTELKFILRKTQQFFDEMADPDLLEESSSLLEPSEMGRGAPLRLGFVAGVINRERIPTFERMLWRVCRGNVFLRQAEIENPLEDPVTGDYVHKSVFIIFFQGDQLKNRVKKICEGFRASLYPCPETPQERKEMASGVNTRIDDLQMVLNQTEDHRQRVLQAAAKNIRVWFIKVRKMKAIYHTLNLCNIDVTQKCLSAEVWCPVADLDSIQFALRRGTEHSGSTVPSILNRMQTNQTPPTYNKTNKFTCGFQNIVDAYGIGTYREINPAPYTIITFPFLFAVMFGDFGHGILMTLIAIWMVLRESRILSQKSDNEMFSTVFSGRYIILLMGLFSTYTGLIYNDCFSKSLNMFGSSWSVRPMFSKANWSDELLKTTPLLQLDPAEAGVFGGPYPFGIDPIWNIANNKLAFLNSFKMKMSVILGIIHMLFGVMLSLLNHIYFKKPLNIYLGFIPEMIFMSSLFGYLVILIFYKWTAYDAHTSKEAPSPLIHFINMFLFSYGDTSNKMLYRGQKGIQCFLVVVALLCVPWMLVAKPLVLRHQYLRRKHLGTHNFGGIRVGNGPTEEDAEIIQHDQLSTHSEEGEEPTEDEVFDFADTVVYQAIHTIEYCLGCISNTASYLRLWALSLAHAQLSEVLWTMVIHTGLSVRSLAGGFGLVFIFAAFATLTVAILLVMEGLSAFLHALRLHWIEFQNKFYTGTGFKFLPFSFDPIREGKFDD
Sequence of V-type proton ATPase subunit B, kidney isoform (P15313 whole entry, canonical isoform): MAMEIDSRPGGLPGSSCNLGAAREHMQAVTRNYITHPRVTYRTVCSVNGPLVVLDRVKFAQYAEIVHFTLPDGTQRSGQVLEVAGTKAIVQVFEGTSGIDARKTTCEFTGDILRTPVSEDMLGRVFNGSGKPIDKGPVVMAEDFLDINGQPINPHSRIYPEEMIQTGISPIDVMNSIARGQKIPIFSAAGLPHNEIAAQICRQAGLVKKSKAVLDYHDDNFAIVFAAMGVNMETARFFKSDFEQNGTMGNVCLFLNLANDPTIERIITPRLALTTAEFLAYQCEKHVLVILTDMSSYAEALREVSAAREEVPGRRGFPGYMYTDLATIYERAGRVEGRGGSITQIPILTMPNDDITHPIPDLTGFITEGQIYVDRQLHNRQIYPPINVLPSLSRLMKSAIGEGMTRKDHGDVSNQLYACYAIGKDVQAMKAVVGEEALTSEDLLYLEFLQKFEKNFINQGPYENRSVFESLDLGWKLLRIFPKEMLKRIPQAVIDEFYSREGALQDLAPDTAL

IC50 [1] [nM] | IC50 [2] [nM] | IC50 [3] [nM] | IC50 [4] [nM] | IC50 [5] [nM] | IC50 [6] [nM] | Structure (SMILES)
10 | 30 | 930 | 60 | 370 | – | CO/C(=C\C=C\c1cc2cc(Cl)c(Cl)cc2[nH]1)C(=O)NCCCN1CCN(c2ncccn2)CC1
140 | 180 | 2800 | 180 | 3000 | – | CCN(CC)CCCNC(=O)/C(=C/C=C/c1cc2cc(Cl)c(Cl)cc2[nH]1)OC
– | – | – | 30000 | – | 30000 | COC(=O)/C(=C\C=C\c1cc2ccccc2[nH]1)OC
30 | 40 | 820 | 80 | 440 | – | CO/C(=C\C=C\c1cc2cc(Cl)c(Cl)cc2[nH]1)C(=O)NC1CC(C)(C)NC(C)(C)C1

Structure (SMILES) | IC50 [1] [nM] | IC50 [2] [nM] | IC50 [3] [nM] | IC50 [4] [nM] | IC50 [5] [nM] | IC50 [6] [nM]
CO/C(=C\C=C\c1cc2cc(Cl)c(Cl)cc2[nH]1)C(=O)NC1C[C@H]2CC[C@@H](C1)N2C (some centres not stated) | 30 | 30 | 2500 | 100 | 1320 | –
